The values that follow come from ChEMBL document CHEMBL3259602, “Thiaflavan scavenges radicals and inhibits DNA oxidation: a story from the ferrocene modification” (Eur J Med Chem, 2014).

Assay [1] can be described thus: Antioxidant activity assessed as ABTS radical scavenging activity after 16 hrs by spectrophotometric analysis. It is filed as functional. The method in brief: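 Radical cation pre-formed over 16 h, then diluted in ethanol to about 0.70 absorbance at 734 nm. Compound in DMSO (0.1 mL) was added to 1.9 mL of radical solution at 7.5 μM final. Absorbance decay was recorded at 25 °C. The rate constant k was derived from the initial rate (t = 0).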

A short description of assay [2]: Antioxidant activity assessed as inhibition of AAPH-induced oxidation of DNA by spectrophotometric analysis. It is filed as functional. The method in brief: (§1)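 DNA sodium salt (2.0 mg/mL) with 40 mM AAPH in phosphate buffer (8.1 mM Na2HPO4, 1.9 mM NaH2PO4, 10.0 mM EDTA), with various compound concentrations in DMSO; DMSO-only blank. Samples were heated at 37 °C. TBARS was read at 535 nm. The inhibition period was taken at the crossing of tangents, then plotted against concentration.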

Assay [3] is described as follows: Antioxidant activity assessed as galvinoxyl radical scavenging activity by spectrophotometric analysis. It is filed as functional. The essentials: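 Galvinoxyl in ethanol, absorbance about 1.00 at 428 nm. Compound in DMSO (0.1 mL) was added to 1.9 mL of radical solution at 7.5 or 75.0 μM final, depending on compound. Absorbance decay was recorded at 25 °C. The rate constant k was derived from the initial rate at t = 0.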

The test system of assay [4] is Radical scavenging activity. In words: Antioxidant activity assessed as DPPH radical scavenging activity by spectrophotometric analysis. It is filed as functional. The method in brief:
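DPPH in ethanol (about 1.00 absorbance at 517 nm). Compound in DMSO (0.1 mL) was added to 1.9 mL of radical solution at 37.5 or 75.0 μM final, depending on compound. Absorbance decay was followed at 25 °C. The rate constant k was calculated from the initial reaction rate at t = 0.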
A general note: Loss of DPPH colour is used to gauge radical scavenging.

Assay [5] is described as follows: Antioxidant activity assessed as inhibition of AAPH-induced oxidation of DNA at 100 uM by spectrophotometric analysis. In kind it is functional. The method in brief: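 Oxidation of 2.0 mg/mL DNA by 40 mM AAPH in phosphate/EDTA buffer at 37 °C, with compound at 100 μM (DMSO vehicle; DMSO-only control). TBARS was monitored at 535 nm (ε 1.56 × 10^5 M⁻¹ cm⁻¹), and its formation rate d[TBARS]/dt was expressed in nM min⁻¹.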

Assay [6] in a line: Antioxidant activity assessed as inhibition of AAPH-induced oxidation of DNA measured as TBARS formation by spectrophotometric analysis. In kind it is functional. The method in brief: as §1
Assay [7] can be described thus: Antioxidant activity assessed as inhibition of AAPH-induced oxidation of DNA at 100 uM by spectrophotometric analysis.
Assay [8] is described as follows: Antioxidant activity assessed as inhibition of AAPH-induced oxidation of DNA at 200 uM by spectrophotometric analysis. It is filed as functional.

Calls of active or inactive are those of the source. The calls are words filed in the database; no cut-off is given here.

Turning to `Oc1ccc2c(c1)SCC(c1ccc(O)c(O)c1)O2` (stereo unspecified), the K in assay [1] was 11.7 ×10³ /M/s; in assay [3] it was 0.52 ×10³ /M/s; in assay [4] it was 1.18 ×10³ /M/s. Moreover, the outcome in assay [2] was Active.
`Oc1ccc(C2CSc3ccc(O)cc3O2)cc1` (stereo unspecified): the K in assay [1] amounted to 10.8 ×10³ /M/s; in assay [3] it was 0.034 ×10³ /M/s; in assay [4] it was 0.069 ×10³ /M/s. The result in assay [5] and in assay [7] was Active. Also, the Activity in assay [6] came to 4.1 nM/min.
With `COc1ccc2c(c1)SCC(c1ccc(O)c(O)c1)O2` (stereo unspecified), the values for the K in assay [1], in assay [3] and in assay [4] were 390 ×10³ /M/s, 2.54 ×10³ /M/s and 2.2 ×10³ /M/s, respectively. The result in assay [2] was Active.
The corresponding values for `Oc1ccc(C2CSc3cc(O)ccc3O2)cc1` (stereo unspecified) are 8.92 ×10³ /M/s, 0.025 ×10³ /M/s, 0.043 ×10³ /M/s and “Active”.
Take `COc1ccc2c(c1)SC=C(c1ccc(O)cc1)O2`: the K in assay [1] was found to be 8.14 ×10³ /M/s; in assay [4], 0.031 ×10³ /M/s. In assay [8], the result was Active. The Activity in assay [6] was determined as 5.8 nM/min.
As to `Oc1ccccc1O`, the K in assay [1] came to 2.58 ×10³ /M/s; in assay [3], 1.78 ×10³ /M/s; in assay [4] it was 1.3 ×10³ /M/s.
As for `COc1ccc2c(c1)SCC(c1ccc(O)cc1)O2` (stereo unspecified), the K in assay [1] turned out to be 0.202 ×10³ /M/s. Besides, the outcome in assay [8] was Active. Further, the Activity in assay [6] amounted to 4.2 nM/min.
On to `Oc1ccc2c(c1)OC(c1ccc(O)c(O)c1)CS2` (stereo unspecified), for which the K in assay [1] is 16.7 ×10³ /M/s; in assay [3], 0.57 ×10³ /M/s; in assay [4], 1.61 ×10³ /M/s. Further, the result in assay [2] was Active.
Take `Cc1c(C)c2c(c(C)c1O)CCC(C)(C(=O)O)O2` (stereo unspecified): the K was determined as 29.2 ×10³ /M/s in assay [1], 1.7 ×10³ /M/s in assay [3] and 0.353 ×10³ /M/s in assay [4].
Consider `Oc1ccc2c(c1)SC=C(c1ccccc1)O2`, for which the figures for the K in assay [1] and in assay [4] were 4.89 ×10³ /M/s and 0.0071 ×10³ /M/s, respectively. The outcome in assay [8] was Active. For the same compound, the Activity in assay [6] stood at 5.2 nM/min.
As to `COc1ccc2c(c1)OC(c1ccc(O)cc1)CS2` (stereo unspecified), in assay [1], the K came out at 0.168 ×10³ /M/s. Also, the outcome in assay [2] was Active.
